Assay outcomes from PubChem BioAssay.
Many of the other results were omitted from the sample, so hits are more common in it than they were.
L major viab: reduces viability of Leishmania major promastigotes; resazurin fluorescence viability; inhibition, % at 10 µM; 200,000 tested, 9% active; AID 1063; in the data active means inhibition above about 50%;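 further: promastigotes grown with compound for 44 hours at 28 °C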
PolyA inhibitor: blocks polyadenylation in yeast reporter cells | activity score, % at 12 µM | 300,000 tested, 0.02% active | S. cerevisiae SKY197-pL101 polyadenylation reporter, beta-gal luminescence; efflux-impaired pdr1/pdr3 knockout yeast; score 100 = 6 SD above DMSO;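 active means lowest replicate activity score at least 50, where 100 means six control SD above control mean; inconclusive means lowest score under 50 but half or more replicates reach 50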;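 further: yeast exposed to compound for 9 h at 30 °C; higher score means more reporter readthrough which indicates perturbed polyadenylation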
NALP1 inh: blocks the NALP1 inflammasome reconstituted in yeast; S. cerevisiae NALP1/ASC/caspase-1 growth, X-gal OD620, 72 h; inhibition, % at 10 µM; 280,000 tested, 0.61% active; AID 2071; in the data active means inhibition mostly above about 24%, no sharp cut-off; inactive means mostly below about 32%
NLRP3 yeast inh: NALP3 inhibition in yeast. Yeast reconstituted NLRP3/ASC/caspase-1, beta-gal luminescence, 24 h. inhibition, % at 10 µM. 330,000 tested, 0.39% active;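 active means inhibition of 50% or more; inactive means inhibition below 50%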;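 further: plate controls were induced DMSO wells for no effect and uninduced yeast grown without galactose for full effect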
Calb FLC: affects C. albicans growth with fluconazole; C. albicans CaCi-2 + fluconazole, Alamar Blue growth, 48 h; AID 1979; 300,000 tested, 0.57% active; growth inhibition, % (concentration not given with the values);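 active means growth inhibition above about 58% in most replicates, limit read from the data, passing the limit was not always enough; inconclusive means exactly half the replicates above a set limit; inactive means most replicates below a set limit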;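 further: all wells also contain fluconazole at 8 µg/ml as a sub-toxic cotreatment; 0% = median of DMSO wells and 100% = median of geldanamycin control wells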
T cruzi repl: T. cruzi replication inhibition. 300,000 tested, 1.4% active. inhibition, % (concentration not given with the values). T. cruzi beta-gal in NIH3T3, luminescence, 90 h;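 active means mean inhibition across valid replicates above about 55%, limit read from the data; inconclusive means mean below that limit but half or more replicates reach it; inactive means mean below it, under half of replicates reach it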;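 further: signal also drops with host cell toxicity which is not excluded here; 0% = plate median of DMSO wells and 100% = zero luminescence signal; higher percent means less beta-gal luminescence so fewer parasites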
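Test system: β-gal T. cruzi (Tulahuen C4) inside NIH/3T3 cells / Quantity: 5,000 cells/well / Measured by: luminescence from GalScreen with 0.05% NP40, read after 60 min / Medium: DMEM plus 2% FBS / Measure: parasite load inhibition, % / Reagent: Tulahuen C4 trypomastigotes, 5000/well / Schedule: co-culture of at least 90 h after 3 h attachment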
An asterisk follows results filed as active.

For Cc1cc(C)c2c3c(sc2n1)C(c1cccc(F)c1)C(C#N)=C(N)O3 (stereo not given) the results were L major viab 88.9*, PolyA inhibitor -1.6, NALP1 inh -11.4, NLRP3 yeast inh 13.7, Calb FLC 0.0 and T cruzi repl 71.9*.
For O=C(CCCn1cnc([N+](=O)[O-])n1)Nc1cccc(Cl)c1Cl the results were L major viab 93.9*, PolyA inhibitor 7.7, NALP1 inh 5.9, NLRP3 yeast inh 12.4, Calb FLC -6.2 and T cruzi repl 41.2.
`COc1ccc(S(=O)(=O)N2CCOCC2)cc1NC(=O)COc1ccc2ccc(=O)oc2c1` gave NLRP3 yeast inh -2.2.
Screening CCOc1cc(/C=N/NC(=O)Cn2nc([N+](=O)[O-])cc2C)cc(Br)c1OCc1ccccc1C returned L major viab 5.4, PolyA inhibitor -11.5, NALP1 inh 0.5, NLRP3 yeast inh 17.2, Calb FLC 13.6 and T cruzi repl 57.2*.
For CCN(CC)S(=O)(=O)c1ccc2c(c1)nc(CCC(=O)Nc1ccc3c(c1)OCO3)n2CC the results were L major viab 16.9, PolyA inhibitor 14.9, NALP1 inh 29.6, NLRP3 yeast inh 6.9, Calb FLC 1.3 and T cruzi repl 14.6.
COc1ccccc1N1C(=O)CC(Sc2n[nH]c(-c3cccc(C)c3)n2)C1=O (stereo not given) was read as L major viab -7.5, PolyA inhibitor -5.6, NALP1 inh 73.4*, NLRP3 yeast inh 7.1, Calb FLC 20.5 and T cruzi repl 4.1.
`CCN(c1ccccc1)S(=O)(=O)c1ccc(OC)c(NC(=O)CNCCc2ccccc2)c1` gave L major viab 52.0*, PolyA inhibitor -17.5, NALP1 inh 20.2, NLRP3 yeast inh -18.9, Calb FLC 0.1 and T cruzi repl 57.8*.
For Cc1ccc(S(=O)(=O)Cn2nnnc2C(CC(C)C)N2CCN(C3CCCC3)CC2)cc1 (stereo not given) the results were PolyA inhibitor -16.2, NALP1 inh 23.7, NLRP3 yeast inh 15.9, Calb FLC -6.9 and T cruzi repl -17.0.
For CCC(CC)NCc1ccc2c(c1)c1ccccc1n2CC the results were L major viab 95.5*, PolyA inhibitor 11.1, NALP1 inh 19.9, NLRP3 yeast inh 26.2, Calb FLC -16.3 and T cruzi repl 28.3.
Screening O=C(CN(C(=O)c1ccccc1Cl)C1CCCCC1)Nc1ccc(Cl)c([N+](=O)[O-])c1 returned L major viab 80.1*, PolyA inhibitor -12.3, NALP1 inh 0.7, NLRP3 yeast inh 10.4, Calb FLC 21.8 and T cruzi repl 35.9.
For Cc1cccc(CN2C(=O)/C(=C\c3ccc(C(=O)NCCCN4CCN(C)CC4)cc3)Oc3ccccc32)c1 the results were PolyA inhibitor 2.0, NALP1 inh 35.3, NLRP3 yeast inh 18.2, Calb FLC 5.3 and T cruzi repl 35.5.
For COc1ccc(-c2cc(-c3c(O)c(OC)c4occc4c3OC)[nH]n2)cc1 the results were L major viab 8.7, PolyA inhibitor -15.3, NALP1 inh 5.0, NLRP3 yeast inh 6.7, Calb FLC 101.6* and T cruzi repl 7.1.
For CCOc1cccc(-c2nnc3n2N=C(c2cc(OC)ccc2OC)CS3)c1 the results were L major viab 66.0*, PolyA inhibitor 3.1, NALP1 inh -0.2, NLRP3 yeast inh 11.6, Calb FLC 10.0 and T cruzi repl 31.4.
Screening O=C(Nc1ccc(Cl)c(Cl)c1)Nc1nnc(CC2=CCCCC2)s1 returned L major viab -0.1, PolyA inhibitor 5.9, NALP1 inh 13.1, NLRP3 yeast inh -9.5, Calb FLC -11.0 and T cruzi repl 12.8.
Screening CC(=O)c1c(C)oc2c1C(=O)c1ccccc1C2=O returned L major viab 9.0, PolyA inhibitor -31.0, NALP1 inh 48.2, Calb FLC 7.3 and T cruzi repl 2.6.
For CCOC(=O)c1c(C)[nH]c(C)c1C(=O)COC(=O)c1ccc([N+](=O)[O-])s1 the results were NLRP3 yeast inh 10.4.
`CCOC(=O)c1c(C)n(C)c2ccc(OC(=O)c3ccoc3)cc12` gave L major viab -2.5, PolyA inhibitor 4.5, NALP1 inh 15.3, NLRP3 yeast inh -13.2, Calb FLC 1.5 and T cruzi repl -12.4.
Screening CNC(=S)Nc1ccc(C23CC4CC(CC(C4)C2)C3)cc1 returned L major viab 51.0*, PolyA inhibitor 4.9, NALP1 inh 28.5, NLRP3 yeast inh 36.5, Calb FLC -35.8 and T cruzi repl 45.3.
Screening [O-][n+]1c2c(c3c4non(O)c4ccc31)CCCC2 returned L major viab -7.0, PolyA inhibitor -25.0, NALP1 inh 13.6, NLRP3 yeast inh 27.1, Calb FLC 4.5 and T cruzi repl -18.7.
Cc1ccc(NC(=O)c2ccc(NS(=O)(=O)c3c(C)noc3C)cc2)cc1C was read as L major viab 0.7, PolyA inhibitor -19.4, NALP1 inh 17.8, NLRP3 yeast inh 5.9, Calb FLC -15.8 and T cruzi repl -13.2.
Screening CC(C)[C@]1(c2ccc(Cl)cc2)ON(c2ccccc2C(F)(F)F)C1=O returned NLRP3 yeast inh 8.5.
`CCOc1ccc2nc(N3CCCC(C(=O)N4CCN(CC)CC4)C3)sc2c1` (stereo not given) gave L major viab 3.0, PolyA inhibitor 14.6, NALP1 inh 34.2*, NLRP3 yeast inh 7.6, Calb FLC -0.9 and T cruzi repl -4.0.
`O=C(Nc1ccccc1)N1N=C(c2cccs2)CC1c1cccs1` (stereo not given) gave L major viab 89.5*, PolyA inhibitor -51.5, NALP1 inh 36.0, NLRP3 yeast inh -0.7, Calb FLC -37.8 and T cruzi repl 3.9.
O=C(c1cccc(Br)c1)N1CCN(c2cnn(-c3ccccc3)c(=O)c2Cl)CC1 was read as L major viab 84.1*, PolyA inhibitor 16.4, NALP1 inh -16.7, NLRP3 yeast inh 22.0, Calb FLC -5.6 and T cruzi repl 2.8.
For O=C(CN1CCN(c2ccccn2)CC1)Nc1ccccc1 the results were L major viab -1.3, PolyA inhibitor 15.1, NALP1 inh 6.6, NLRP3 yeast inh 16.1, Calb FLC 3.8 and T cruzi repl -10.3.
c1ccc(CCN2CCN(c3ncnc4c3cnn4-c3ccccc3)CC2)cc1 was read as L major viab 41.8, PolyA inhibitor 0.0, NALP1 inh 6.7, NLRP3 yeast inh 26.5, Calb FLC -5.4 and T cruzi repl 64.3*.
Screening O=C(CC1C(=O)NCCN1CC1CCCCC1)NC1(c2ccccc2)CC1 (stereo not given) returned L major viab 5.5, PolyA inhibitor -0.3, NALP1 inh 7.8, NLRP3 yeast inh 19.5, Calb FLC 0.5 and T cruzi repl 8.2.
O=C(Nc1ccc2nc3n(c(=O)c2c1)CCCC3)c1cccc([N+](=O)[O-])c1 was read as L major viab 17.4, PolyA inhibitor 9.8, NALP1 inh 27.0, NLRP3 yeast inh 13.3, Calb FLC -12.1 and T cruzi repl -2.1.
